Reference: ChEMBL document CHEMBL1137218, “Long hydrocarbon chain ether diols and ether diacids that favorably alter lipid disorders in vivo” (J Med Chem, 2004)
pIC50: −log10 of the molar value.

Key:
[1] = tested on: Rattus norvegicus; assay: Blood glucose levels in female obese rats two weeks post treatment at 3 mg/kg oral dose; pretreatment value = 117 mg/dL; type: functional
[2] = tested on: Rattus norvegicus; assay: Serum HDL cholesterol levels in female obese rats one week post treatment at 3 mg/kg oral dose; pretreatment value = 59 mg/dL; type: functional
[3] = tested on: Rattus norvegicus; assay: Serum Triglyceride levels in female obese rats one week post treatment at 100 mg/kg oral dose; pretreatment value = 746 mg/dL; type: functional
[4] = tested on: Rattus norvegicus; assay: Blood glucose levels in female obese rats one week post treatment at 10 mg/kg oral dose; pretreatment value = 112 mg/dL; type: functional
[5] = tested on: Rattus norvegicus; assay: Serum Triglyceride levels in female obese rats one week post treatment at 10 mg/kg oral dose; pretreatment value = 943 mg/dL; type: functional
[6] = tested on: Rattus norvegicus; assay: Serum HDL cholesterol levels in female obese rats one week post treatment at 30 mg/kg oral dose; pretreatment value = 42 mg/dL; type: functional
[7] = tested on: Rattus norvegicus; assay: Serum HDL cholesterol levels in female obese rats one week post treatment at 100 mg/kg oral dose; pretreatment value = 59 mg/dL; type: functional
[8] = tested on: Rattus norvegicus; assay: Serum HDL cholesterol levels in female obese rats two weeks post treatment at 30 mg/kg oral dose; pretreatment value = 42 mg/dL; type: functional
[9] = tested on: Rattus norvegicus; assay: Blood glucose levels in female obese rats one week post treatment at 100 mg/kg oral dose; pretreatment value = 105 mg/dL; type: functional
[10] = tested on: Rattus norvegicus; assay: Serum HDL cholesterol levels in female obese rats two weeks post treatment at 100 mg/kg oral dose; pretreatment value = 59 mg/dL; type: functional
[11] = organism: Rattus norvegicus; assay: In vitro inhibitory concentration against lipid synthesis in primary rat hepatocyte culture; type: functional
Procedure, shortened: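 Primary hepatocytes isolated from male Sprague-Dawley rats (Seglen method) and plated on collagen in DMEM with 20% FBS, 100 nM insulin, 25 mM glucose. Medium made serum-free after 4 h, cultured overnight to monolayers. Then 4 h incubation with 0.25 μCi [14C]-acetate/well (1 Ci/mol) and 0–300 μM compound. Lipids extracted into scintillant and counted. IC50 derived from lipid synthesis rates by nonlinear sigmoidal fit.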

[12] = tested on: Rattus norvegicus; assay: Serum Non-HDL cholesterol levels in female obese rats two weeks post treatment at 30 mg/kg oral dose; pretreatment value = 31 mg/dL; type: functional
Procedure, shortened: (§1)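 Female obese Zucker fatty rats (10–12 weeks, 400–500 g), once-daily oral gavage in 20% EtOH/80% PEG-200 (v/v) for up to 14 days. Serum drawn after a 6 h fast, pre-dose and at days 7 and 14. Non-HDL cholesterol is serum total cholesterol times the percent area of the non-HDL peaks in a Superose 6HR gel-filtration profile with on-line cholesterol detection. n = 4 per dose.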

[13] = tested on: Rattus norvegicus; assay: Serum Non-HDL cholesterol levels in female obese rats two weeks post treatment at 100 mg/kg oral dose; pretreatment value = 23 mg/dL; type: functional; procedure, shortened: as §1
[14] = tested on: Rattus norvegicus; assay: Percent change from pre-treatment triglycerides level at 100 mg/Kg after 1 week; type: functional
Procedure, shortened: (§2)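 Female obese Zucker fatty rats Crl:(Zuc)-faBR, 10–12 weeks old (400–500 g), n=3–4, fed chow. Dosed by oral gavage once daily in 20% EtOH/80% PEG-200 for up to 14 days. Serum taken after a 6 h fast before dosing, at day 7 (orbital plexus) and at day 14 (cardiac puncture). TG by enzymatic kit on analyzer. HDL-C and non-HDL-C from Superose 6 gel-filtration profile area × total cholesterol. Results given as % change from pretreatment.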

[15] = tested on: Rattus norvegicus; assay: Percent change from pre-treatment triglycerides level at 100 mg/Kg after 2 weeks; type: functional; procedure, shortened: as §2
[16] = tested on: Rattus norvegicus; assay: Percent change from pre-treatment HDL-Cholesterol level at 100 mg/Kg after 1 week; type: functional; procedure, shortened: as §2
[17] = tested on: Rattus norvegicus; assay: Percent change from pre-treatment HDL-Cholesterol level at 100 mg/Kg after 2 weeks; type: functional; procedure, shortened: as §2
[18] = tested on: Rattus norvegicus; assay: Percent change from pre-treatment Non HDL-Cholesterol level at 100 mg/Kg after 1 week; type: functional; procedure, shortened: as §2
[19] = tested on: Rattus norvegicus; assay: Percent change from pre-treatment Non HDL-Cholesterol level at 100 mg/Kg after 2 weeks; type: functional; procedure, shortened: as §2
[20] = tested on: Rattus norvegicus; assay: Insulin levels in female obese rats two weeks post treatment at 30 mg/kg oral dose; pretreatment value = 9.3 ng/mL; type: functional
[21] = tested on: Rattus norvegicus; assay: Serum NEFA levels in female obese rats two weeks post treatment at 3 mg/kg oral dose; pretreatment value = 1.2 mg/dL; type: functional
[22] = tested on: Rattus norvegicus; assay: Insulin levels in female obese rats one week post treatment at 100 mg/kg oral dose; pretreatment value = 12.7 ng/mL; type: functional
[23] = tested on: Rattus norvegicus; assay: Blood glucose levels in female obese rats two weeks post treatment at 100 mg/kg oral dose; pretreatment value = 105 mg/dL; type: functional
[24] = tested on: Rattus norvegicus; assay: Serum Non-HDL cholesterol levels in female obese rats one week post treatment at 30 mg/kg oral dose; pretreatment value = 31 mg/dL; type: functional; procedure, shortened: as §1
[25] = tested on: Rattus norvegicus; assay: Serum Non-HDL cholesterol levels in female obese rats one week post treatment at 100 mg/kg oral dose; pretreatment value = 23 mg/dL; type: functional; procedure, shortened: as §1
[26] = tested on: Rattus norvegicus; assay: Serum Non-HDL cholesterol levels in female obese rats two weeks post treatment at 10 mg/kg oral dose; pretreatment value = 25 mg/dL; type: functional; procedure, shortened: as §1
[27] = tested on: Rattus norvegicus; assay: Serum Triglyceride levels in female obese rats one week post treatment at 30 mg/kg oral dose; pretreatment value = 1004 mg/dL; type: functional
[28] = tested on: Rattus norvegicus; assay: Blood glucose levels in female obese rats one week post treatment at 30 mg/kg oral dose; pretreatment value = 106 mg/dL; type: functional
[29] = tested on: Rattus norvegicus; assay: Serum Triglyceride levels in female obese rats one week post treatment at 3 mg/kg oral dose; pretreatment value = 1111 mg/dL; type: functional
[30] = tested on: Rattus norvegicus; assay: Serum Triglyceride levels in female obese rats two weeks post treatment at 30 mg/kg oral dose; pretreatment value = 1004 mg/dL; type: functional
[31] = tested on: Rattus norvegicus; assay: Blood glucose levels in female obese rats two weeks post treatment at 30 mg/kg oral dose; pretreatment value = 106 mg/dL; type: functional
[32] = tested on: Rattus norvegicus; assay: Serum HDL cholesterol levels in female obese rats two weeks post treatment at 100 mg/kg oral dose; pretreatment value = 58 mg/dL; type: functional
[33] = tested on: Rattus norvegicus; assay: Serum NEFA levels in female obese rats one week post treatment at 10 mg/kg oral dose; pretreatment value = 1.4 mg/dL; type: functional
[34] = tested on: Rattus norvegicus; assay: Serum NEFA levels in female obese rats two weeks post treatment at 3 mg/kg oral dose; pretreatment value = 1.1 mg/dL; type: functional
[35] = tested on: Rattus norvegicus; assay: Serum NEFA levels in female obese rats two weeks post treatment at 10 mg/kg oral dose; pretreatment value = 1.4 mg/dL; type: functional
[36] = tested on: Rattus norvegicus; assay: Serum NEFA levels in female obese rats two weeks post treatment at 30 mg/kg oral dose; pretreatment value = 1.2 mg/dL; type: functional
[37] = tested on: Rattus norvegicus; assay: Serum HDL cholesterol levels in female obese rats one week post treatment at 10 mg/kg oral dose; pretreatment value = 61 mg/dL; type: functional
[38] = tested on: Rattus norvegicus; assay: Serum Non-HDL cholesterol levels in female obese rats one week post treatment at 3 mg/kg oral dose; pretreatment value = 29 mg/dL; type: functional; procedure, shortened: as §1
[39] = tested on: Rattus norvegicus; assay: Blood glucose levels in female obese rats one week post treatment at 10 mg/kg oral dose; pretreatment value = 110 mg/dL; type: functional
[40] = tested on: Rattus norvegicus; assay: Serum Non-HDL cholesterol levels in female obese rats two weeks post treatment at 3 mg/kg oral dose; pretreatment value = 29 mg/dL

## CC(C)(CO)CCCCOCCCCC(C)(C)CO
[1]
  Activity: 119 mg/dL
[2]
  Activity: 70 mg/dL
[3]
  Activity: 174 mg/dL
[4]
  Activity: 110 mg/dL
[5]
  Activity: 629 mg/dL
[6]
  Activity: 149 mg/dL
[7]
  Activity: 192 mg/dL
[8]
  Activity: 222 mg/dL
[9]
  Activity: 107 mg/dL
[10]
  Activity: 263 mg/dL
[11]
  pIC50: 4.96
[12]
  Activity: 33 mg/dL
[13]
  Activity: 26 mg/dL
[14]
  Change: -77%
[15]
  Change: -71%
[16]
  Change: 234%
[17]
  Change: 366%
[18]
  Change: -38%
[19]
  Change: 11%
[20]
  Activity: 17.4 ng/mL
[21]
  Activity: 1.5 mg/dL
[22]
  Activity: 14.5 ng/mL
[23]
  Activity: 101 mg/dL
[24]
  Activity: 20 mg/dL
[25]
  Activity: 14 mg/dL
[26]
  Activity: 43 mg/dL

## CC(C)(CO)CCCCCOCCCCCC(C)(C)CO
[27]
  Activity: 191 mg/dL
[28]
  Activity: 113 mg/dL
[29]
  Activity: 1031 mg/dL
[30]
  Activity: 424 mg/dL
[9]
  Activity: 72 mg/dL
[31]
  Activity: 141 mg/dL
[32]
  Activity: 134 mg/dL
[11]
  pIC50: 5.40
[12]
  Activity: 32 mg/dL
[13]
  Activity: 10 mg/dL
[14]
  Change: -91%
[15]
  Change: -82%
[16]
  Change: 99%
[17]
  Change: 133%
[18]
  Change: -82%
[19]
  Change: -68%
[33]
  Activity: 1.3 mg/dL
[34]
  Activity: 1.5 mg/dL
[35]
  Activity: 1.5 mg/dL
[36]
  Activity: 0.82 mg/dL
[37]
  Activity: 92 mg/dL
[23]
  Activity: 104 mg/dL
[38]
  Activity: 26 mg/dL
[24]
  Activity: 15 mg/dL
[25]
  Activity: 5 mg/dL
[39]
  Activity: 100 mg/dL
[40]
  Activity: 29 mg/dL
